Tested on: Fibroblast
Test: Multiplex assay against human fibroblast
Assay type: toxicity, cell-based
Method in brief: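 Live cells were stained at seeding with Hoechst33342, BioTracker Green Microtubule Cytoskeleton Dye, MitoTracker Red and Annexin V Alexa Fluor 680. Following compound addition, they were imaged on a CQ1 microscope at 37°C and 5% CO2 and gated by CellPathfinder machine learning into Hoechst high-intensity objects or normal cells, with normal cells split into healthy, pyknosed or fragmented nuclei and pyknosed cells into mitotic or apoptotic. Tubulin, mitochondrial-mass and membrane-permeability phenotypes are per cents of healthy-nucleus cells.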

[1] = 12 h, 1 µM, compound concentration 1 uM, replicate 1
[2] = 12 h, 1 µM, compound concentration 1 uM, replicate 2
[3] = 12 h, 10 µM, compound concentration 10 uM, replicate 1
[4] = 12 h, 10 µM, compound concentration 10 uM, replicate 2
[5] = 24 h, 1 µM, compound concentration 1 uM, replicate 1
[6] = 24 h, 1 µM, compound concentration 1 uM, replicate 2
[7] = 24 h, 10 µM, compound concentration 10 uM, replicate 1
[8] = 24 h, 10 µM, compound concentration 10 uM, replicate 2
[9] = 48 h, 1 µM, compound concentration 1 uM, replicate 1
[10] = 48 h, 1 µM, compound concentration 1 uM, replicate 2
[11] = 48 h, 10 µM, compound concentration 10 uM, replicate 1
[12] = 48 h, 10 µM, compound concentration 10 uM, replicate 2

In the case of `Br.CS(=O)(=O)Nc1c(O)ccc2c1CCCC2C1=NCCN1` (configuration not stated), the “Population Apoptotic (%)” value [1] is reported as 17%, the “Population Fragmented Nuclei (%)” value [1] is reported as 9% and the “Population Healthy Nuclei (%)” value [1] is reported as 76%. The “Population Hoechst High Intensity Objects (%)” value [1] was 1%, the “Population Membrane Permeable-Phenotype (%)” value [1] was 0% and the “Population Mitochondria Different-Phenotype (%)” value [1] was 5%. For the same compound, the “Population Mitotic Cells (%)” value [1] was 82%, the “Population Normal (%)” value [1] was 98% and the “Population Pyknosed Nuclei (%)” value [1] was 14%. The “Population Tubulin-Different-Phenotype (%)” value [1] was 20%, the “Total Cell Count” value [1] was 167 and the “Population Apoptotic (%)” value [2] was 31%. For the same compound, the “Population Fragmented Nuclei (%)” value [2] was 32%, the “Population Healthy Nuclei (%)” value [2] was 47% and the “Population Hoechst High Intensity Objects (%)” value [2] was 8%. For the same compound, the “Population Membrane Permeable-Phenotype (%)” value [2] was 7%, the “Population Mitochondria Different-Phenotype (%)” value [2] was 8% and the “Population Mitotic Cells (%)” value [2] was 68%. The “Population Normal (%)” value [2] was 91%, the “Population Pyknosed Nuclei (%)” value [2] was 19% and the “Population Tubulin-Different-Phenotype (%)” value [2] was 38%. For the same compound, the “Total Cell Count” value [2] was 192, the “Population Apoptotic (%)” value [3] was 38% and the “Population Fragmented Nuclei (%)” value [3] was 20%. The “Population Healthy Nuclei (%)” value [3] was 47%, the “Population Hoechst High Intensity Objects (%)” value [3] was 6% and the “Population Membrane Permeable-Phenotype (%)” value [3] was 1%. The “Population Mitochondria Different-Phenotype (%)” value [3] was 7%, the “Population Mitotic Cells (%)” value [3] was 61% and the “Population Normal (%)” value [3] was 93%. The “Population Pyknosed Nuclei (%)” value [3] was 31%, the “Population Tubulin-Different-Phenotype (%)” value [3] was 21% and the “Total Cell Count” value [3] was 148. The “Population Apoptotic (%)” value [4] was 33%, the “Population Fragmented Nuclei (%)” value [4] was 38% and the “Population Healthy Nuclei (%)” value [4] was 45%. For the same compound, the “Population Hoechst High Intensity Objects (%)” value [4] was 0%, the “Population Membrane Permeable-Phenotype (%)” value [4] was 12% and the “Population Mitochondria Different-Phenotype (%)” value [4] was 5%. The “Population Mitotic Cells (%)” value [4] was 66%, the “Population Normal (%)” value [4] was 99% and the “Population Pyknosed Nuclei (%)” value [4] was 16%. For the same compound, the “Population Tubulin-Different-Phenotype (%)” value [4] was 43%, the “Total Cell Count” value [4] was 129 and the “Population Apoptotic (%)” value [5] was 56%. For the same compound, the “Population Fragmented Nuclei (%)” value [5] was 12%, the “Population Healthy Nuclei (%)” value [5] was 77% and the “Population Hoechst High Intensity Objects (%)” value [5] was 1%. For the same compound, the “Population Membrane Permeable-Phenotype (%)” value [5] was 0%, the “Population Mitochondria Different-Phenotype (%)” value [5] was 3% and the “Population Mitotic Cells (%)” value [5] was 43%. The “Population Normal (%)” value [5] was 98%, the “Population Pyknosed Nuclei (%)” value [5] was 10% and the “Population Tubulin-Different-Phenotype (%)” value [5] was 16%. The “Total Cell Count” value [5] was 159, the “Population Apoptotic (%)” value [6] was 33% and the “Population Fragmented Nuclei (%)” value [6] was 25%. For the same compound, the “Population Healthy Nuclei (%)” value [6] was 60%, the “Population Hoechst High Intensity Objects (%)” value [6] was 7% and the “Population Membrane Permeable-Phenotype (%)” value [6] was 2%. For the same compound, the “Population Mitochondria Different-Phenotype (%)” value [6] was 7%, the “Population Mitotic Cells (%)” value [6] was 66% and the “Population Normal (%)” value [6] was 92%. For the same compound, the “Population Pyknosed Nuclei (%)” value [6] was 14%, the “Population Tubulin-Different-Phenotype (%)” value [6] was 41% and the “Total Cell Count” value [6] was 180. For the same compound, the “Population Apoptotic (%)” value [7] was 48%, the “Population Fragmented Nuclei (%)” value [7] was 16% and the “Population Healthy Nuclei (%)” value [7] was 60%. For the same compound, the “Population Hoechst High Intensity Objects (%)” value [7] was 3%, the “Population Membrane Permeable-Phenotype (%)” value [7] was 0% and the “Population Mitochondria Different-Phenotype (%)” value [7] was 2%. For the same compound, the “Population Mitotic Cells (%)” value [7] was 51%, the “Population Normal (%)” value [7] was 96% and the “Population Pyknosed Nuclei (%)” value [7] was 23%. The “Population Tubulin-Different-Phenotype (%)” value [7] was 24%, the “Total Cell Count” value [7] was 148 and the “Population Apoptotic (%)” value [8] was 41%. For the same compound, the “Population Fragmented Nuclei (%)” value [8] was 41%, the “Population Healthy Nuclei (%)” value [8] was 44% and the “Population Hoechst High Intensity Objects (%)” value [8] was 0%. For the same compound, the “Population Membrane Permeable-Phenotype (%)” value [8] was 10%, the “Population Mitochondria Different-Phenotype (%)” value [8] was 10% and the “Population Mitotic Cells (%)” value [8] was 58%. For the same compound, the “Population Normal (%)” value [8] was 99%, the “Population Pyknosed Nuclei (%)” value [8] was 13% and the “Population Tubulin-Different-Phenotype (%)” value [8] was 41%. For the same compound, the “Total Cell Count” value [8] was 130, the “Population Apoptotic (%)” value [9] was 57% and the “Population Fragmented Nuclei (%)” value [9] was 14%. The “Population Healthy Nuclei (%)” value [9] was 76%, the “Population Hoechst High Intensity Objects (%)” value [9] was 4% and the “Population Membrane Permeable-Phenotype (%)” value [9] was 4%. For the same compound, the “Population Mitochondria Different-Phenotype (%)” value [9] was 3%, the “Population Mitotic Cells (%)” value [9] was 42% and the “Population Normal (%)” value [9] was 95%. For the same compound, the “Population Pyknosed Nuclei (%)” value [9] was 8%, the “Population Tubulin-Different-Phenotype (%)” value [9] was 24% and the “Total Cell Count” value [9] was 167. The “Population Apoptotic (%)” value [10] was 38%, the “Population Fragmented Nuclei (%)” value [10] was 26% and the “Population Healthy Nuclei (%)” value [10] was 61%. The “Population Hoechst High Intensity Objects (%)” value [10] was 5%, the “Population Membrane Permeable-Phenotype (%)” value [10] was 0% and the “Population Mitochondria Different-Phenotype (%)” value [10] was 9%. For the same compound, the “Population Mitotic Cells (%)” value [10] was 61%, the “Population Normal (%)” value [10] was 94% and the “Population Pyknosed Nuclei (%)” value [10] was 12%. The “Population Tubulin-Different-Phenotype (%)” value [10] was 41%, the “Total Cell Count” value [10] was 177 and the “Population Apoptotic (%)” value [11] was 61%. For the same compound, the “Population Fragmented Nuclei (%)” value [11] was 22%, the “Population Healthy Nuclei (%)” value [11] was 61% and the “Population Hoechst High Intensity Objects (%)” value [11] was 6%. For the same compound, the “Population Membrane Permeable-Phenotype (%)” value [11] was 1%, the “Population Mitochondria Different-Phenotype (%)” value [11] was 2% and the “Population Mitotic Cells (%)” value [11] was 38%. The “Population Normal (%)” value [11] was 93%, the “Population Pyknosed Nuclei (%)” value [11] was 15% and the “Population Tubulin-Different-Phenotype (%)” value [11] was 21%. The “Total Cell Count” value [11] was 145, the “Population Apoptotic (%)” value [12] was 33% and the “Population Fragmented Nuclei (%)” value [12] was 48%. The “Population Healthy Nuclei (%)” value [12] was 44%, the “Population Hoechst High Intensity Objects (%)” value [12] was 1% and the “Population Membrane Permeable-Phenotype (%)” value [12] was 3%. The “Population Mitochondria Different-Phenotype (%)” value [12] was 9%, the “Population Mitotic Cells (%)” value [12] was 66% and the “Population Normal (%)” value [12] was 98%. For the same compound, the “Population Pyknosed Nuclei (%)” value [12] was 7%, the “Population Tubulin-Different-Phenotype (%)” value [12] was 45% and the “Total Cell Count” value [12] was 127.

— ChEMBL document CHEMBL5058577, “EUbOPEN Chemogenomics Library 2 (Multiplex)” (2022)
